Assay results taken from ChEMBL document CHEMBL1131065, “1,4- and 2,6-disubstituted amidoanthracene-9,10-dione derivatives as inhibitors of human telomerase” (J Med Chem, 1998).
Active and inactive are the calls of the source. The calls are words filed in the database; no cut-off is given here.

Columns and labels:
SK-OV-3 = experiment: Concentration required to inhibit SKOV-3-cell growth by 50%; assay type: functional, cell-based; conditions: Homo sapiens
Method in brief: (§1)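 Human ovarian carcinoma cells grown as monolayers in DMEM with 10% FBS, 2 mM glutamine and 0.5 µg/mL hydrocortisone under 6% CO2. 3000–6000 cells per well, attached overnight. Salts dissolved in water, added in quadruplicate at final 0.05, 0.25, 1, 5 and 25 µM for 96 h. Cells fixed with TCA and stained with SRB, absorbance read at 540 nm. IC50 taken from mean absorbance as % of untreated control.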

CH1 = experiment: Concentration required to inhibit CH1-cell growth by 50%; assay type: functional, cell-based; conditions: Homo sapiens; method in brief: as §1
[1] = target: T1, Telomerase reverse transcriptase (Homo sapiens, UniProt O14746); experiment: Inhibition of telomerase activity
Method in brief: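 Modified cell-free TRAP using CHAPS lysate of exponentially growing A2780 cells. Protein (0.04 µg) incubated with TS primer, 50 µM dNTPs and [α-32P]dCTP in TRAP buffer (pH 8.3) ± compound at 1–50 µM for 20 min at 25 °C. Telomerase heat-killed at 80 °C, then 31-cycle PCR with CX primer and Taq. Products read by denaturing gel/phosphorimaging or TCA filter scintillation counting. IC50 taken relative to controls.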

A2780 = experiment: Concentration required to inhibit A2780-cell growth by 50%; assay type: functional, cell-based; conditions: Homo sapiens; method in brief: as §1
[2] = target: DNA polymerase I, thermostable (Thermus aquaticus) (UniProt P19821); experiment: Inhibition of Taq polymerase at 10 uM (Slight inhibition)
Method in brief: (§2)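 Compound at final 10 µM in a PCR mix: pCI-neo vector template, forward/reverse primers, Tris-HCl pH 8.8 buffer, 2.5 mM MgCl2, 200 µM each dNTP, 1.25 U thermostable polymerase. Run 30 cycles (94/55/72 °C). Products separated on 2% agarose with ethidium bromide and compared to a no-drug water control (~1 kb product); inhibition graded semiquantitatively.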

[3] = target: DNA polymerase I, thermostable (Thermus aquaticus) (UniProt P19821); experiment: Inhibition of Taq polymerase at 50 uM (Total inhibition)
Method in brief: (§3)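 Compound at final 50 µM in PCR with pCI-neo template and primers, Tris-HCl pH 8.8 buffer, 2.5 mM MgCl2, 200 µM each dNTP, 1.25 U thermostable polymerase. Run 30 cycles of 94 °C 1 min, 55 °C 1 min, 72 °C 2.5 min. Agarose/ethidium bromide read-out against a water no-drug control, scored semiquantitatively.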

[4] = target: T1, Telomerase reverse transcriptase; experiment: Concentration required to inhibit telomerase activity
Method in brief: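 Cell-free modified TRAP assay. Enzyme source is a CHAPS lysate of exponentially growing A2780 ovarian carcinoma cells, which was clarified and stored at -80 °C. Protein (0.04 μg) was incubated with TS primer, dNTPs and [α-32P]dCTP in TRAP buffer (pH 8.3) ± agent at 1, 5, 10, 20 and 50 μM for 20 min at 25 °C. Telomerase was then heat-inactivated at 80 °C, followed by 31-cycle PCR with CX primer. Products were quantified by gel phosphorimaging or by TCA-precipitated filter scintillation counting. IC50 is relative to controls.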

[5] = target: DNA polymerase I, thermostable (Thermus aquaticus) (UniProt P19821); experiment: Inhibition of Taq polymerase at 50 uM (No inhibition); method in brief: as §3
[6] = target: DNA polymerase I, thermostable (Thermus aquaticus) (UniProt P19821); experiment: Inhibition of Taq polymerase at 10 uM (No inhibition); method in brief: as §2
[7] = target: DNA polymerase I, thermostable (Thermus aquaticus) (UniProt P19821); experiment: Inhibition of Taq polymerase at 10 uM (Significant inhibition); method in brief: as §2

Sequence of DNA polymerase I, thermostable (Thermus aquaticus) (P19821 whole entry): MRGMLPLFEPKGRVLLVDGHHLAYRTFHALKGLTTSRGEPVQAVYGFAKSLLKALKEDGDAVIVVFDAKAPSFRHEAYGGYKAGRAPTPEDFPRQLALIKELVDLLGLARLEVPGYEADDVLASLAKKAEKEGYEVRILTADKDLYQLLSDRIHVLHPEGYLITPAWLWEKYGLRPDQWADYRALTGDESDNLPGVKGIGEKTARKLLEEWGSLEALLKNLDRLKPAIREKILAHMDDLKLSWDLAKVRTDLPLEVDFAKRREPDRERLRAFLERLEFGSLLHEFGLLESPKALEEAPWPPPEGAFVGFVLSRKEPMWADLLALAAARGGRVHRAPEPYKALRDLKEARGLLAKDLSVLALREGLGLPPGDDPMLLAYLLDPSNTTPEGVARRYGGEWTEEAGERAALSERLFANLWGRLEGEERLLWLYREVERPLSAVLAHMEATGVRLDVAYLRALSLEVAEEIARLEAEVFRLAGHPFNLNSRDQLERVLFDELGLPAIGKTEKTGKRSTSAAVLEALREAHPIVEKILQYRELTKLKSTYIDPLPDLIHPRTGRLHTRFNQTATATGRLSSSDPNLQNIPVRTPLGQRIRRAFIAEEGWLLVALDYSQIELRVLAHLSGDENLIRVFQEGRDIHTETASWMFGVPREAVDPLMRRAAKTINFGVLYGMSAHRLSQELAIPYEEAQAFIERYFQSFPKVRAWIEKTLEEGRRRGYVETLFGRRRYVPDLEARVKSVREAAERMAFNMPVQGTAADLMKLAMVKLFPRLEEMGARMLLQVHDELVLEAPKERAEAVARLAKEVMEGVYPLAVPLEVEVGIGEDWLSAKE
T1 sequence (O14746 whole entry): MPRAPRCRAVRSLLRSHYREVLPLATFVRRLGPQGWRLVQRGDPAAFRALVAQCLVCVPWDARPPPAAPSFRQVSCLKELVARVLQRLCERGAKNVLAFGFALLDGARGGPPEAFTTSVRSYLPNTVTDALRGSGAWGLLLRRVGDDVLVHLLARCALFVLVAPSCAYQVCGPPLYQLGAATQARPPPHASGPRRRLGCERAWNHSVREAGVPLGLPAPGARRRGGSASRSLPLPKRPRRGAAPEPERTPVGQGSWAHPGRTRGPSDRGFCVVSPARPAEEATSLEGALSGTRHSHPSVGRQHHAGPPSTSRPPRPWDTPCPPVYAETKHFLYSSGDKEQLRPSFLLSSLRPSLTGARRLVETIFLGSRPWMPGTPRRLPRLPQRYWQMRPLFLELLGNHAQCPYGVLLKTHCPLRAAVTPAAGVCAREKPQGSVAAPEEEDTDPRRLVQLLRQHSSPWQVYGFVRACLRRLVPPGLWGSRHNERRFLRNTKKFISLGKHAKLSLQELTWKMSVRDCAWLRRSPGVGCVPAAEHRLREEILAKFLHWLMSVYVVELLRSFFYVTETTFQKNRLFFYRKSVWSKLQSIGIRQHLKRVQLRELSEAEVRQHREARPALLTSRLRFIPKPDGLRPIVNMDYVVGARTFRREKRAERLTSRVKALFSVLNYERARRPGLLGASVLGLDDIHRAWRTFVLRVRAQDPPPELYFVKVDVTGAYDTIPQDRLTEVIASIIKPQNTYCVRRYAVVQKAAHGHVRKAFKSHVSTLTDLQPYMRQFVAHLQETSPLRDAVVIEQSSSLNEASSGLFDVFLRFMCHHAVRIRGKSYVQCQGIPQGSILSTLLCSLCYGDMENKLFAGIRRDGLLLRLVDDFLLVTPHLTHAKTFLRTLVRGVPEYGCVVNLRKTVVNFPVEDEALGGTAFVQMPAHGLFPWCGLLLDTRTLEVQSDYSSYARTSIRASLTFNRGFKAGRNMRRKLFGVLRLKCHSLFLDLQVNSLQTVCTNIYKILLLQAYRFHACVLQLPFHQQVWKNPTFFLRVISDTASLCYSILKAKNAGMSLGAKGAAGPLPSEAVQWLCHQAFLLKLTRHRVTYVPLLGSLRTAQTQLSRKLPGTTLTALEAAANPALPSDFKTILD

O=C(CCN1CCN(CCO)CC1)Nc1ccc2c(c1)C(=O)c1ccc(NC(=O)CCN3CCN(CCO)CC3)cc1C2=O gave an IC50 (SK-OV-3) of 7000 nM, an IC50 (CH1) of 7900 nM and an IC50 [1] of 16500 nM. For the same compound, the IC50 (A2780) was 11000 nM.
O=C(CCN1CCCCC1CO)Nc1ccc2c(c1)C(=O)c1ccc(NC(=O)CCN3CCCCC3CO)cc1C2=O (centres undefined) was tested, and the IC50 (SK-OV-3) was 2400 nM, the IC50 (CH1) was 14500 nM and the IC50 (A2780) was 2450 nM.
Work on O=C(CCN1CCOCC1)Nc1ccc2c(c1)C(=O)c1ccc(NC(=O)CCN3CCOCC3)cc1C2=O yielded an IC50 (SK-OV-3) of 9000 nM, an IC50 (CH1) of 20000 nM and an IC50 [1] greater than 50000 nM. The IC50 (A2780) was 4800 nM.
O=C(CN1CCCCC1)Nc1ccc2c(c1)C(=O)c1ccc(NC(=O)CN3CCCCC3)cc1C2=O gave an IC50 (SK-OV-3) of 5000 nM, an IC50 (CH1) of 5050 nM and an IC50 [1] greater than 50000 nM. The IC50 (A2780) was 1650 nM.
For O=C1c2c(O)ccc(O)c2C(=O)c2c(NCCNCCO)ccc(NCCNCCO)c21, the inhibition [2] was “Weak inhibition” and the inhibition [3] was “Weak inhibition”.
With C[N+](C)(C)CCC(=O)Nc1ccc2c(c1)C(=O)c1ccc(NC(=O)CC[N+](C)(C)C)cc1C2=O the IC50 (SK-OV-3) was 4400 nM, the IC50 (CH1) was 1900 nM and the IC50 [1] was 17300 nM. It also gave an IC50 (A2780) of 2250 nM.
With CCC[N+](C)(CCC)CCC(=O)Nc1ccc2c(c1)C(=O)c1ccc(NC(=O)CC[N+](C)(CCC)CCC)cc1C2=O the IC50 (SK-OV-3) was 2000 nM, the IC50 (CH1) was 680 nM and the IC50 (A2780) was 500 nM.
Compound C[N+]1(CCC(=O)Nc2ccc3c(c2)C(=O)c2ccc(NC(=O)CC[N+]4(C)CCOCC4)cc2C3=O)CCOCC1 has an IC50 (SK-OV-3) of 3000 nM, an IC50 (CH1) of 1700 nM and an IC50 (A2780) of 1900 nM.
Work on Nc1nc2c(ncn2[C@H]2CC[C@@H](COP(=O)(O)OP(=O)(O)OP(=O)(O)O)O2)c(=O)[nH]1 [DIDEOXY GUANOSINE TRIPHOSPHATE] yielded an IC50 [4] of 8600 nM.
For C[N+]1(CCC(=O)Nc2ccc(NC(=O)CC[N+]3(C)CCCCC3)c3c2C(=O)c2ccccc2C3=O)CCCCC1, the IC50 (SK-OV-3) was 32500 nM, the IC50 (CH1) was 4300 nM and the IC50 [1] was 11100 nM. It also gave an IC50 (A2780) of 1750 nM.
For CN(C)CCC(=O)Nc1ccc2c(c1)C(=O)c1ccc(NC(=O)CCN(C)C)cc1C2=O, the IC50 (SK-OV-3) was 2900 nM, the IC50 (CH1) was 1800 nM and the IC50 (A2780) was 2550 nM.
For O=C(CCN1CCOCC1)Nc1ccc(NC(=O)CCN2CCOCC2)c2c1C(=O)c1ccccc1C2=O, the IC50 (SK-OV-3) was 21000 nM, the IC50 (CH1) was 1950 nM and the IC50 [1] was 33500 nM. The IC50 (A2780) was 3700 nM.
CCCN(CCC)CCC(=O)Nc1ccc(NC(=O)CCN(CCC)CCC)c2c1C(=O)c1ccccc1C2=O was tested, and the IC50 (SK-OV-3) was 4500 nM, the Taq inhibition [5] was “inactive” and the IC50 (CH1) was 480 nM. For the same compound, the IC50 [1] was 50000 nM, the Taq inhibition [6] was “inactive” and the IC50 (A2780) was 130 nM.
C[N+]1(CC(=O)Nc2ccc3c(c2)C(=O)c2ccc(NC(=O)C[N+]4(C)CCCCC4)cc2C3=O)CCCCC1 gave an IC50 (SK-OV-3) of 9000 nM, an IC50 (CH1) of 4300 nM and an IC50 (A2780) of 6500 nM.
For O=C(CCN1CCCCC1)Nc1ccc2c(c1)C(=O)c1ccc(NC(=O)CCN3CCCCC3)cc1C2=O, the IC50 (SK-OV-3) was 4000 nM, the IC50 (CH1) was 5900 nM and the IC50 [1] was 4500 nM. For the same compound, the IC50 (A2780) was 1300 nM.
Work on C[N+](C)(C)CCC(=O)Nc1ccc(NC(=O)CC[N+](C)(C)C)c2c1C(=O)c1ccccc1C2=O yielded an IC50 (SK-OV-3) of 11500 nM, an IC50 (CH1) of 2000 nM and an IC50 (A2780) of 2150 nM.
Compound C[N+]1(CCC(=O)Nc2ccc(NC(=O)CC[N+]3(C)CCCCC3CO)c3c2C(=O)c2ccccc2C3=O)CCCCC1CO (centres undefined) has an IC50 (SK-OV-3) of 1500 nM, an IC50 (CH1) of 540 nM and an IC50 [1] of 9400 nM. It also gave an IC50 (A2780) of 380 nM.
For CCC[N+](C)(CCC)CCC(=O)Nc1ccc(NC(=O)CC[N+](C)(CCC)CCC)c2c1C(=O)c1ccccc1C2=O, the IC50 (SK-OV-3) was 16000 nM, the IC50 (CH1) was 4450 nM and the IC50 (A2780) was 1400 nM.
With O=C(CCN1CCCCC1CO)Nc1ccc(NC(=O)CCN2CCCCC2CO)c2c1C(=O)c1ccccc1C2=O (centres undefined) the IC50 (SK-OV-3) was 270 nM, the IC50 (CH1) was 64 nM and the IC50 (A2780) was 20 nM.
With CCCN(CCC)CCC(=O)Nc1ccc2c(c1)C(=O)c1ccc(NC(=O)CCN(CCC)CCC)cc1C2=O the IC50 (SK-OV-3) was 2400 nM, the IC50 (CH1) was 1400 nM and the IC50 [1] was greater than 50000 nM. The IC50 (A2780) was 380 nM.
In the case of C[N+]1(CCC(=O)Nc2ccc3c(c2)C(=O)c2ccc(NC(=O)CC[N+]4(C)CCCCC4)cc2C3=O)CCCCC1, the IC50 (SK-OV-3) is reported as 2200 nM, the IC50 (CH1) is reported as 1850 nM and the IC50 (A2780) is reported as less than 1000 nM.
O=C(CN1CCOCC1)Nc1ccc2c(c1)C(=O)c1ccc(NC(=O)CN3CCOCC3)cc1C2=O was tested, and the IC50 (SK-OV-3) was 4500 nM, the IC50 (CH1) was 4150 nM and the IC50 [1] was greater than 50000 nM. It also gave an IC50 (A2780) of 5900 nM.
In the case of C[N+]1(CCC(=O)Nc2ccc3c(c2)C(=O)c2ccc(NC(=O)CC[N+]4(C)CCCCC4CO)cc2C3=O)CCCCC1CO (centres undefined), the IC50 (SK-OV-3) is reported as 1800 nM, the IC50 (CH1) is reported as 2300 nM and the IC50 (A2780) is reported as 1250 nM.
In the case of O=C(CCN1CCCCC1)Nc1ccc(NC(=O)CCN2CCCCC2)c2c1C(=O)c1ccccc1C2=O, the IC50 (SK-OV-3) is reported as 2400 nM, the IC50 (CH1) is reported as 260 nM and the IC50 (A2780) is reported as 290 nM.
For C[N+]1(CC(=O)Nc2ccc3c(c2)C(=O)c2ccc(NC(=O)C[N+]4(C)CCOCC4)cc2C3=O)CCOCC1, the IC50 (SK-OV-3) was 45500 nM, the IC50 (CH1) was 18000 nM and the IC50 (A2780) was 13000 nM.
C[N+]1(CCC(=O)Nc2ccc(NC(=O)CC[N+]3(C)CCOCC3)c3c2C(=O)c2ccccc2C3=O)CCOCC1 gave an IC50 (SK-OV-3) of 8500 nM, an IC50 (CH1) of 1650 nM and an IC50 [1] of 34500 nM. It also gave an IC50 (A2780) of 760 nM.
In the case of COc1cccc2c1C(=O)c1c(O)c3c(c(O)c1C2=O)C[C@@](O)(C(=O)CO)C[C@@H]3O[C@H]1C[C@H](N)[C@H](O)[C@H](C)O1 [DOXORUBICIN], the IC50 (SK-OV-3) is reported as 78 nM, the IC50 (CH1) is reported as 6.3 nM and the inhibition [7] is reported as “Weak activity”. For the same compound, the inhibition [3] was “Active” and the IC50 (A2780) was 9.6 nM.
For CN(C)CCC(=O)Nc1ccc(NC(=O)CCN(C)C)c2c1C(=O)c1ccccc1C2=O, the IC50 (SK-OV-3) was 360 nM, the IC50 (CH1) was 40 nM and the inhibition [2] was “Weak inhibition”. For the same compound, the inhibition [3] was “Weak inhibition” and the IC50 (A2780) was 16 nM.
